Series [1] can be described thus: Partition coefficient, log P of the compound. The note with it: octanol/water. The format is physicochemical. The method, boiled down: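 Calculated, not measured: AlogP, IAlogP, ClogP, Cosmo logP, mlogP, Kowwin and XlogP were computed and averaged.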
In a further series the test system is Trichoderma viride. In words: Antifungal activity against Trichoderma viride IAM 5061 after 72 hrs by microdilution test. The format is functional. In outline:
(§1)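 Modified microdilution in malt broth. Spores were washed from malt agar with sterile 0.85% saline containing 0.1% Tween 80 and adjusted to about 1.0 × 10⁵ per well. Compounds were dissolved in DMSO and tested at […] µg/ml. Incubation 72 h at 28 °C. MIC is the lowest concentration with no visible growth under a binocular microscope. MFC by 2 µl subculture and a further 72 h at 28 °C.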
(Dilution methods test growth across graded concentrations, often in twofold steps.)

The subject of a further series is Enterobacter cloacae. In words: Antibacterial activity against Enterobacter cloacae after 24 hrs by microdilution test. It is filed as functional. In outline: (§2)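 Broth microdilution in LB medium in 96-well plates. Inoculum 1.0 × 10⁴ CFU per well, from a suspension set to 1.0 × 10⁵ CFU/ml in sterile saline. Compounds at […] µg/ml. Incubation 24 h at 28 °C. MIC is the lowest concentration with no visible growth under a binocular microscope. MBC by subculturing 2 µl into fresh broth for a further 72 h. OD540 read against blank. DMSO negative control.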

The test system of a further series is Micrococcus luteus. In words: Antibacterial activity against Micrococcus flavus ATCC 10240 after 24 hrs by microdilution test. It is filed as functional. The note with it: ATCC 10240, 24 h. In outline:
as §2

The test system of the next series is Aspergillus versicolor. The series is described as follows: Antifungal activity against Aspergillus versicolor ATCC 11730 after 72 hrs by microdilution test. Conditions: ATCC 11730, 72 h. It is filed as functional. In outline:
as §1

In another series the test system is Escherichia coli. The series is described as follows: Antibacterial activity against Escherichia coli ATCC 35210 after 24 hrs by microdilution test. Conditions: ATCC 35210, 24 h. It is filed as functional. In outline:
as §2

Series [2] deals with Staphylococcus epidermidis. In words: Antibacterial activity against Staphylococcus epidermidis ATCC 12228 after 24 hrs by microdilution test. The format is functional. The note with it: ATCC 12228, 24 h. The method, boiled down:
as §2

In another series the test system is Aspergillus niger. In words: Antifungal activity against Aspergillus niger ATCC 6275 after 72 hrs by microdilution test. It is filed as functional. The note with it: ATCC 6275, 72 h. In outline: as §1
Another series deals with Salmonella enteritidis. In words: Antibacterial activity against Salmonella enteritidis ATCC 13076 after 24 hrs by microdilution test. The format is functional, Salmonella enterica subsp. enterica serovar Enteritidis. The note with it: Salmonella enterica, ATCC 13076, 24 h. The method, boiled down:
as §2

For another series, the system named is Aspergillus ochraceus. In words: Antifungal activity against Aspergillus ochraceus ATCC 12066 after 72 hrs by microdilution test. The format is functional. Conditions: ATCC 12066, 72 h. In outline:
as §1

The subject of a further series is Bacillus cereus. The series is described as follows: Antibacterial activity against Bacillus cereus ATCC 10907 after 24 hrs by microdilution test. The note with it: ATCC 10907, 24 h.
The test system of a further series is Aspergillus flavus. In words: Antifungal activity against Aspergillus flavus ATCC 9643 after 72 hrs by microdilution test. The format is functional. The note with it: ATCC 9643, 72 h. In outline: as §1
For a further series, the system named is Salmonella typhimurium. In words: Antibacterial activity against Salmonella Typhimurium ATCC 13311 after 24 hrs by microdilution test. The note with it: Salmonella enterica, ATCC 13311, 24 h. It is filed as functional, Salmonella enterica subsp. enterica serovar Typhimurium. The method, boiled down: as §2
Another series relates to Talaromyces funiculosus. The series is described as follows: Antifungal activity against Penicillium funiculosum ATCC 36839 after 72 hrs by microdilution test. The format is functional. The note with it: ATCC 36839, 72 h. The method, boiled down:
as §1

The structures appear in SMILES notation. In brackets after ≈: the same amount, converted by molar mass.

As to `COc1cc(Cc2n[nH]c(=S)n2-c2ccccc2)c(S(=O)(=O)N2CCOCC2)cc1OC`, the logP in series [1] stood at 1.57. Also, the MFC in the series with Trichoderma viride, with Aspergillus versicolor, with Aspergillus niger, with Aspergillus ochraceus, in the series on Aspergillus flavus and against Talaromyces funiculosus was 150 µg/mL (≈ 315 µM) throughout. The MIC with Trichoderma viride came to 100 µg/mL (≈ 210 µM); against Enterobacter cloacae, 100 µg/mL (≈ 210 µM); in the series on Micrococcus luteus it was 150 µg/mL (≈ 315 µM); with Aspergillus versicolor, 100 µg/mL (≈ 210 µM); in the series on Escherichia coli, 100 µg/mL (≈ 210 µM); in [2] it was 150 µg/mL (≈ 315 µM). For the same compound, the minimal inhibitory concentration (MIC) in the series on Aspergillus niger is 150 µg/mL (≈ 315 µM); against Salmonella enteritidis, 150 µg/mL (≈ 315 µM); with Aspergillus ochraceus, 100 µg/mL (≈ 210 µM); against Bacillus cereus, 150 µg/mL (≈ 315 µM); with Aspergillus flavus, 100 µg/mL (≈ 210 µM); in the series on Salmonella typhimurium, 150 µg/mL (≈ 315 µM). The compound also displayed an MIC in the series with Talaromyces funiculosus of 100 µg/mL (≈ 210 µM). For the same compound, the MBC against Enterobacter cloacae turned out to be 100 µg/mL (≈ 210 µM); with Micrococcus luteus, 150 µg/mL (≈ 315 µM); against Escherichia coli, 150 µg/mL (≈ 315 µM); in series [2], 150 µg/mL (≈ 315 µM); against Salmonella enteritidis, 150 µg/mL (≈ 315 µM); in the series with Bacillus cereus, 150 µg/mL (≈ 315 µM). For the same compound, the MBC with Salmonella typhimurium was determined as 150 µg/mL (≈ 315 µM).

Compound `COc1cc(Cc2n[nH]c(=S)n2-c2ccc(Cl)cc2)c(S(=O)(=O)N2CCCC2)cc1OC` showed a logP in series [1] of 2.11. Moreover, the minimal fungicidal concentration (MFC) in the series with Trichoderma viride, against Aspergillus versicolor, in the series with Aspergillus niger, in the series with Aspergillus ochraceus, with Aspergillus flavus and in the series with Talaromyces funiculosus was 150 µg/mL (≈ 303 µM) in each case. Further, the minimal inhibitory concentration (MIC) with Trichoderma viride amounted to 150 µg/mL (≈ 303 µM); against Enterobacter cloacae it was 100 µg/mL (≈ 202 µM); in the series on Micrococcus luteus, 150 µg/mL (≈ 303 µM); in the series on Aspergillus versicolor, 100 µg/mL (≈ 202 µM); in the series on Escherichia coli, 150 µg/mL (≈ 303 µM); in [2] it was 150 µg/mL (≈ 303 µM). For the same compound, the MIC is 150 µg/mL (≈ 303 µM) against Aspergillus niger; 150 µg/mL (≈ 303 µM) against Salmonella enteritidis; 100 µg/mL (≈ 202 µM) in the series on Aspergillus ochraceus; 150 µg/mL (≈ 303 µM) in the series on Bacillus cereus; 100 µg/mL (≈ 202 µM) in the series with Aspergillus flavus; 150 µg/mL (≈ 303 µM) in the series on Salmonella typhimurium. For the same compound, in the series with Talaromyces funiculosus, 100 µg/mL (≈ 202 µM) was the least that counted as inhibitory (MIC). Further, the MBC with Enterobacter cloacae came to 100 µg/mL (≈ 202 µM); with Micrococcus luteus, 150 µg/mL (≈ 303 µM); against Escherichia coli, 150 µg/mL (≈ 303 µM); in [2], 150 µg/mL (≈ 303 µM); in the series with Salmonella enteritidis, 150 µg/mL (≈ 303 µM); with Bacillus cereus, 150 µg/mL (≈ 303 µM). Moreover, in the series on Salmonella typhimurium, the MBC is 150 µg/mL (≈ 303 µM).

On to `c1ccc(-c2ccc(C(c3ccccc3)n3ccnc3)cc2)cc1` (centres undefined) [BIFONAZOLE], for which the MFC in the series with Trichoderma viride was determined as 250 µg/mL (≈ 805 µM); in the series with Aspergillus versicolor it was 200 µg/mL (≈ 644 µM); against Aspergillus niger, 250 µg/mL (≈ 805 µM); in the series with Aspergillus ochraceus it was 200 µg/mL (≈ 644 µM); against Aspergillus flavus, 200 µg/mL (≈ 644 µM); with Talaromyces funiculosus, 250 µg/mL (≈ 805 µM). In addition, the MIC against Trichoderma viride was found to be 200 µg/mL (≈ 644 µM); in the series on Aspergillus versicolor it was 150 µg/mL (≈ 483 µM); with Aspergillus niger, 200 µg/mL (≈ 644 µM); against Aspergillus ochraceus, 150 µg/mL (≈ 483 µM); against Aspergillus flavus it was 150 µg/mL (≈ 483 µM); in the series with Talaromyces funiculosus it was 200 µg/mL (≈ 644 µM).

As for `O=C(N[C@H](CO)[C@H](O)c1ccc([N+](=O)[O-])cc1)C(Cl)Cl` [CHLORAMPHENICOL], the MBC in the series on Enterobacter cloacae was 200 µg/mL (≈ 619 µM); in the series with Micrococcus luteus it was 200 µg/mL (≈ 619 µM); in the series on Escherichia coli it was 250 µg/mL (≈ 774 µM); in [2], 100 µg/mL (≈ 309 µM); in the series on Salmonella enteritidis it was 200 µg/mL (≈ 619 µM); against Bacillus cereus, 200 µg/mL (≈ 619 µM). In the series on Salmonella typhimurium, this compound came in with an MBC of 200 µg/mL (≈ 619 µM). Also, the MIC in the series with Enterobacter cloacae was 150 µg/mL (≈ 464 µM); in the series with Micrococcus luteus it was 150 µg/mL (≈ 464 µM); with Escherichia coli it was 250 µg/mL (≈ 774 µM); in series [2], 100 µg/mL (≈ 309 µM); in the series on Salmonella enteritidis, 150 µg/mL (≈ 464 µM); with Bacillus cereus it was 150 µg/mL (≈ 464 µM). In the series on Salmonella typhimurium, the minimal inhibitory concentration (MIC) turned out to be 150 µg/mL (≈ 464 µM).

Consider `CN[C@@H]1[C@H](O[C@H]2[C@H](O[C@H]3[C@H](O)[C@@H](O)[C@H](N=C(N)N)[C@@H](O)[C@@H]3N=C(N)N)O[C@@H](C)[C@]2(O)C=O)O[C@@H](CO)[C@H](O)[C@H]1O` [STREPTOMYCIN], for which the minimum bactericidal concentration (MBC) in the series with Enterobacter cloacae is 100 µg/mL (≈ 172 µM); in the series on Micrococcus luteus, 150 µg/mL (≈ 258 µM); against Escherichia coli, 150 µg/mL (≈ 258 µM); in series [2] it was 100 µg/mL (≈ 172 µM); in the series on Salmonella enteritidis, 100 µg/mL (≈ 172 µM); in the series with Bacillus cereus, 150 µg/mL (≈ 258 µM). The MBC in the series with Salmonella typhimurium was determined as 100 µg/mL (≈ 172 µM). The minimum inhibitory concentration (MIC) in the series with Enterobacter cloacae turned out to be 50 µg/mL (≈ 86 µM); against Micrococcus luteus it was 100 µg/mL (≈ 172 µM); in the series on Escherichia coli, 100 µg/mL (≈ 172 µM); in series [2], 150 µg/mL (≈ 258 µM); against Salmonella enteritidis it was 50 µg/mL (≈ 86 µM); against Bacillus cereus it was 100 µg/mL (≈ 172 µM). In addition, in the series on Salmonella typhimurium, the MIC came to 50 µg/mL (≈ 86 µM).

By logP is commonly meant a log measure of how a compound divides between an organic and an aqueous phase. A lower logP goes with lower lipophilicity. Broadly, the MFC is the smallest concentration meeting the test's criterion for killing the fungus. The low end stands for more potent killing, the high end for less potent killing. Usually MIC stands for the lowest concentration found to suppress growth. Broadly, the MBC is the smallest concentration meeting the test's criterion for killing. High values mean weaker bactericidal potency, low ones greater bactericidal potency.
